Source: PubChem
Beta cell apopt = blocks beta cell apoptosis; protection from apoptosis, % (test concentration not listed); INS-1E cytokine-induced death, ATP luminescence, 48 h; percent of positive-control rescue, neutral wells zero; 0.8% of 300,000 active;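 active = Every replicate reaches about 75%, or at least half do and their mean reaches it too, limit read from the data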;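 also: higher means more ATP so stronger rescue from cytokine killing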
WT yeast gro inh = growth inhibition of WT yeast, mitochondrial fusion screen; mitochondrial fusion phenotypic screen, WT strain; inhibition, % at 10 µM; 2.1% of 190,000 active; AID 1362; in the data active = inhibition above about 58%; tested in S. cerevisiae
SUMO Mot1 rescue = blocks SUMOylation pathway, rescuing yeast Mot1-301 growth. 1% of 320,000 active. AID 2716. growth rescue, % at 18.8 µM. S. cerevisiae Mot1-301 growth rescue, ATP luminescence, 38.5C; percent above DMSO median, 100 means doubled;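 active = every valid replicate shows activation above 250% relative to neutral control wells; inactive = the rest, any valid replicate at or below 250%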
T cruzi inh = blocks replication of Trypanosoma cruzi. T. cruzi beta-gal in NIH3T3, luminescence, 90 h. inhibition, % (test concentration not listed). 1.4% of 300,000 active. AID 1885;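 active = mean inhibition across valid replicates above about 55%, limit read from the data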;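 also: signal also drops with host cell toxicity which is not excluded here; higher percent means less beta-gal luminescence so fewer parasites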
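System: Mouse NIH/3T3 fibroblasts infected with β-gal-expressing T. cruzi Tulahuen C4 | Quantity: NIH/3T3 cells, 5,000 per well | Reagent: 5000 reporter trypomastigotes per well | Dosing: Compound pinned at 50 nL/well, DMSO | Schedule: 3 h host attachment, then at least 90 h co-culture | Detection: GalScreen luminescence, 60 min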
CSC inhib = cancer stem cell inhibition. inhibition, % at 7.5 µM. 1.1% of 300,000 active. cancer stem cell-like cells viability, luminescence; in the data active = inhibition above about 75%; tested in HMLE shEcad cells
Efflux pump mplx = inhibitors of Candida antifungal efflux pumps expressed in yeast; S. cerevisiae Candida pump triplex, Nile Red efflux; inhibition, % at 10 µM; 0.44% of 330,000 active; AID 485275;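 active = plate passing quality check with inhibition over a set limit, or well fluorescence over plate mean plus 4 SD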;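 also: Nile Red retained in pooled yeast measured as flow cytometry median fluorescence; higher means more Nile Red kept so more efflux inhibition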
Yeast cmpd fluor = flagged as fluorescent in efflux inhibitor counter-screen; S. cerevisiae AD/pABC3, compound fluorescence, flow cytometry; AID 588517; 4% of 1,700 active; shares compounds with Efflux pump mplx; fluorescence ratio to DMSO, % at 10 µM;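 active = fluorescence ratio to DMSO above its plate's cutoff, the plate mean ratio plus 5 SD, cut at about 210% in these data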;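 also: unstained yeast with no Nile Red so the signal is compound autofluorescence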
CaMdr1 efflux inh = inhibitors of Candida albicans Mdr1 efflux pump | S. cerevisiae AD/CaMDR1, Nile Red efflux, flow cytometry | inhibition, % at 10 µM | shares compounds with Efflux pump mplx | AID 588518 | 1% of 1,700 active; in the data active = inhibition above about 26%;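 also: higher means more Nile Red retained so more efflux inhibition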
Cdr2 pump inh = inhibitors of Candida albicans Cdr2 efflux pump; shares compounds with Efflux pump mplx; S. cerevisiae AD/CaCDR2, Nile Red retention, flow cytometry; Nile Red retention ratio vs DMSO, % at 10 µM; 4% of 1,700 active; AID 588520; in the data active = Nile Red retention ratio vs DMSO above about 190%;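 also: higher ratio means more blocking of Cdr2 efflux of the dye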
CaCdr1 efflux inh = blocks the Candida albicans Cdr1 efflux pump in yeast; inhibition, % at 10 µM; S. cerevisiae AD/CaCDR1, Nile Red efflux, flow cytometry; 1% of 1,700 active; shares compounds with Efflux pump mplx;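 active = inhibition above the screen-wide mean plus twice its standard deviation, cut at about 32% in these data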
Hits are given with their value; - = inactive; . = no result shown; + = active, no number. Shown are actives, neighbours in structure and some others; about 4.8% of the full set was active somewhere.

SMILES	Beta cell apopt	WT yeast gro inh	SUMO Mot1 rescue	T cruzi inh	CSC inhib	Efflux pump mplx	Yeast cmpd fluor	CaMdr1 efflux inh	Cdr2 pump inh	CaCdr1 efflux inh
Cc1ccc(S(=O)(=O)NC2c3cccc4cccc(c34)C2Sc2ncccn2)cc1 (stereo not given)	.	-	-	-	.	-	.	.	.	.
Cc1c(Cl)cccc1NC(=O)c1ccc(-n2ccnc2)nc1	-	-	-	-	-	-	.	.	.	.
O=C1/C(=C\c2ccc(-c3ccccc3Cl)o2)SC(=S)N1CC1CCCO1 (stereo not given)	-	-	-	-	-	0.5	-	-	-	-
COc1ccc(-c2ccc3c(c2)S(=O)(=O)c2cccc(C(=O)NC4CCCCC4)c2C3=O)cc1OC	-	.	-	.	-	1.1	-	-	-	-
COc1ccc(CN(C)C(=O)Cn2cnc3c(NCc4ccccc4)ncnc32)cc1OC	.	.	.	.	.	-	.	.	.	.
Cc1ccc[n+](CC(=O)Nc2cc(C(F)(F)F)ccc2Cl)c1	-	-	-	-	-	-	.	.	.	.
Cc1ccc(S(=O)(=O)Cn2nnnc2C(CC(C)C)N2CCN(c3ccccc3)CC2)cc1 (stereo not given)	-	-	-	-	-	0.9	-	-	-	-
COc1cc(Nc2ncnc(N)n2)cc(OC)c1	-	.	-	-	-	-	.	.	.	.
O=C(CCN1CCCCCC1)Nc1ccc2c(c1)OCCO2	-	-	-	-	-	0.6	-	-	-	-
Cc1nn(CC(=O)NCc2cccs2)c(=O)c2nn(-c3ccccc3)c(C)c12	-	.	-	-	-	6.2	-	-	-	-
O=C1Nc2ccccc2/C1=C/c1cnc(-c2ccccc2)[nH]1	-	.	-	-	-	0.8	-	-	435	-
CNC(=O)C1CC(=O)N(c2ccc(OCC(=O)Nc3ccc(OC)cc3)cc2)C1 (stereo not given)	-	.	-	.	-	-	.	.	.	.
CC(=O)Oc1ccc2nc(-c3ccc(Br)o3)oc(=O)c2c1	-	.	-	-	-	-	.	.	.	.
COc1ccc(-c2sc3ccc(OC)cc3c2-c2ccc(O)cc2)cc1	-	.	-	.	.	-	.	.	.	.
O=C(NN1C(=O)/C(=C/c2ccc(O)c(O)c2)SC1=S)c1ccccc1	-	.	-	-	-	3.4	-	-	-	-
CN(C)CCNS(=O)(=O)c1ccc(N2CCN(c3ccc(F)cc3)CC2)c([N+](=O)[O-])c1	-	-	-	-	-	11.4	-	-	-	-
Cc1nc(NC(=O)/C=C/c2ccco2)sc1C	-	-	-	-	-	-	.	.	.	.
CC1C/C(=C/c2ccco2)C(=O)/C(=C/c2ccco2)C1 (stereo not given)	.	-	-	-	.	-	.	.	.	.
O=C(COC(=O)c1ccc2c(c1)OCCO2)Nc1cccc(S(=O)(=O)N2CCOCC2)c1	-	-	-	-	-	0.5	-	-	-	-
Cc1ccc(NC(=O)C[n+]2ccn(C3=C([O-])c4ccccc4C3=O)c2)cc1	-	-	-	-	-	-	.	.	.	.
Cc1ccnn1CCC(=O)O	-	.	-	-	-	-	.	.	.	.
Cc1ccc2[nH]c3c(N4CCOCC4)ncnc3c2c1	-	-	-	-	-	-	.	.	.	.
COc1ccc(S(=O)(=O)N2c3cc(C)ccc3OCC2C(C)(C)C)cc1 (stereo not given)	-	-	-	-	-	-	.	.	.	.
COc1cc(/C=N/NC(=O)c2cccnc2)ccc1OC(=O)c1ccc2c(c1)OCO2	-	-	-	-	-	-	.	.	.	.
CCOCCCn1c(=N)c(S(=O)(=O)c2ccc(C)cc2)cc2c(=O)n3cc(C)ccc3nc21	-	.	-	-	-	1.2	-	-	-	-
COc1cc(OC)cc(-c2sc3ccc(OC)cc3c2-c2ccc(OCCN3CCCCC3)cc2)c1	.	.	.	.	.	+	-	69.8	.	103.5
Cc1ccc(CNC(=O)C2CCN(C(=O)Nc3ccc(C)cc3)CC2)cc1	.	.	.	-	.	.	.	.	.	.
Cc1ccc(S(=O)(=O)N2CCOCC2)cc1NC(=O)c1ccc(F)cc1F	-	.	-	.	-	-	.	.	.	.
